Compounds with a hit are over-represented: about 4.5% of the library has one in this group of screens.
TAAR1 ag: human TAAR1 agonism; Q96RJ0; CHO RD-HGA16 TAAR1, Fluo-8 calcium fluorescence; vehicle wells 0%, saturating PEA agonist 100%; activation, % at 3 µM; hit rate 0.99% among 360,000;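 active = activation above the mean activation of all test compounds in the run plus 3 SD, cut at about 38% in these data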
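Test system: RD-HGA16 (CHO) cells co-expressing Gα16 and hTAAR1; dosing: one-point dosing at 3 µM (nominal); timing: 17-24 h seeding, 75 min 37 °C dye, 30 min RT; signal: kinetic Fluo-8 calcium fluorescence; read-out basis: % activation relative to PEA EC100 response; controls: DMSO and PEA EC100; replicates: n 1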
TAAR1 antag: antagonists of human TAAR1 | Q96RJ0 | CHO RD-HGA16 TAAR1, Fluo-8 calcium fluorescence, antagonist | inhibition, % at 3 µM | hit rate 1.5% among 360,000;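 active = inhibition above a per-plate cutoff, the mean inhibition of test compounds on that plate plus 3 SD, cut at about 49% in these data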;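 note: 0% = DMSO plus EC80 beta-PEA response and 100% = DMSO alone without agonist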
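test system = CHO RD-HGA16 cells bearing hTAAR1 | replication = singlicate | controls = DMSO-only wells and EC80 β-PEA-stimulated wells | reagent = EC80 β-phenethylamine stimulus | read-out basis = percent inhibition of PEA-evoked calcium signal, max/basal emission ratio | schedule = seeding 17-24 h prior, 75-min 37 °C, 30-min RT dye loading | signal = kinetic Fluo-8 calcium fluorescence measurement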
CHO parental Ca: counter-screen for OX1R antagonists: effect in parental CHO cells | parental CHO-K1, ATP-induced calcium, Fluo-8 fluorescence | inhibition, % at 5.6 µM | hit rate 0.63% among 330,000 | AID 463079;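 active = inhibition above that plate's mean sample inhibition plus 3 SD, cut at about 26% in these data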;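 note: 0% = ATP-challenged DMSO wells and 100% = DMSO wells without ATP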
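Material – parental CHO cells · Reagent – ATP stimulus · Compound – single nominal dose of 5.6 µM per compound · Detection – Fluo-8 fluorescence · Read-out basis – percent inhibition of calcium signal · Controls – ATP-challenged DMSO wells low, unchallenged DMSO wells high · Repeats – no replicates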
GPR7 antagonist: antagonists of human GPR7 (neuropeptides B/W receptor 1). P48145. GPR7-expressing cells, fluorescence antagonist assay. inhibition, % at 4.4 µM. hit rate 1.1% among 290,000; in the data active = inhibition above about 16%, passing the limit was not always enough;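 note: cells stimulated with the agonist NPW; 0% = agonist with vehicle and 100% = vehicle without agonist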
Target sequence (P48145 whole entry, looked up): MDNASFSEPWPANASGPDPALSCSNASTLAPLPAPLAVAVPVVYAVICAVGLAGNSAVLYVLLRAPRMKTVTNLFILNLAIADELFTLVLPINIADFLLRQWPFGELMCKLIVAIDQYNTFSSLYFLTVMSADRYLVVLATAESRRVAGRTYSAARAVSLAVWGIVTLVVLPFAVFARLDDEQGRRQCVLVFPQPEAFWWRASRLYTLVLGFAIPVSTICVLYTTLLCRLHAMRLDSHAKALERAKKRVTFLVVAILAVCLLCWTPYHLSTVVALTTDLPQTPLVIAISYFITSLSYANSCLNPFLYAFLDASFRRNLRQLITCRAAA
OX1R antag-1: human HCRTR1 antagonism. CHO/OX1R cells, Fluo-8 calcium fluorescence, orexin A. O43613. inhibition, % at 5 µM. AID 434989. hit rate 0.43% among 330,000;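 active = inhibition above its plate's threshold, mean inhibition of all tested compounds on the plate plus 3 SD, cut at about 37% in these data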;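 note: 0% = orexin A challenge wells and 100% = SB-334867-A antagonist wells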
OX1R antag-2: antagonists of human orexin 1 receptor (OX1R). O43613. OX1R-expressing cells, FRET antagonist read-out. inhibition, % at 6.6 µM. hit rate 1.8% among 330,000. AID 485270; in the data active = inhibition mostly above about 38%, no sharp cut-off; inactive = mostly below about 40%;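 note: 0% = agonist challenge alone and 100% = reference antagonist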
Active calls of the source: *; x = no result given.

SMILES | TAAR1 ag | TAAR1 antag | CHO parental Ca | GPR7 antagonist | OX1R antag-1 | OX1R antag-2
COc1cccc(OCCn2cc(C(C)=O)c3ccccc32)c1 | 12 | 21 | 32* | 21 | 1 | 20
CCC1(CC)NC(=O)N(CC(=O)OCC(=O)Nc2ccccc2OC(F)F)C1=O | 1 | 9 | 2 | x | -8 | 5
COCCNC(=O)c1cn(C)c2ccc(S(=O)(=O)N3CCCCC3)cc2c1=O | 0 | -12 | -5 | 0 | -23 | -1
COc1ccc([C@@H]2CC=C(C(=O)O)[C@H](c3cccc(Cl)c3)N2S(=O)(=O)c2ccc(Cl)cc2)cc1 | 1 | 11 | -13 | x | 8 | 62*
Cc1cc(C(=O)NC2CC(C)(C)Cc3c2cnn3-c2ccccc2C)c(C)o1 (centres undefined) | -2 | -7 | -17 | 14 | -38 | 71*
CC(C)(C)C(=O)NC(=S)NNC(=O)c1sc2ccccc2c1Cl | x | x | 40* | -8 | 69* | 8
CCc1cc2c(nc1CC)CCCN2Cc1ccccc1C(F)(F)F | -1 | -16 | x | x | x | x
CCc1nc2ccc(C(=O)NCCc3ccccn3)cn2c1N(C)CCC(C)C | 14 | -5 | x | x | x | x
CSc1ccc(-c2cc(=O)c3ccccc3o2)cc1 | 2 | -13 | -14 | -6 | 38 | 68*
N#CC(C#N)=C(Nc1ccc(F)cc1)SCc1cccc(Br)c1 | 6 | 30 | 70* | 1 | 36 | 56
Cc1ccccc1OCC(=O)NCC(=O)OCc1ccc(Br)cc1 | -1 | -8 | 7 | 22 | -15 | 6
O=c1[nH]c2cc(C(F)(F)F)ccc2n1-c1cc(C(F)(F)F)ccc1O | 2 | -7 | 84* | x | 51* | 22
N#CCOc1coc(CN2CCN(c3ccccc3)CC2)cc1=O | 1 | -24 | 0 | -2 | -1 | 0
COC(=O)C1=C(C)N(Cc2ccc(C(F)(F)F)cc2)C(=NCc2ccccc2C(F)(F)F)NC1c1ccc(C(F)(F)F)cc1 (centres undefined) | 2 | -13 | x | x | x | x
COc1ccc(-c2cc(=Nc3c(C)n(C)n(-c4ccccc4)c3=O)c3ccccc3o2)cc1 | 0 | 7 | -10 | 0 | -12 | 55*
CCn1c(SCC(=O)N2c3ccccc3CCc3ccccc32)nnc1-c1ccc(OC)cc1 | x | x | -11 | -9 | -21 | 13
c1ccc(Cn2cc(CSc3ccccc3)nn2)cc1 | 1 | 0 | -8 | x | -16 | 31
CC(=O)Nc1ccc(NC(=O)COC(=O)c2c3c(nc4ccccc24)CCN(Cc2ccccc2)C3)cc1 | 20 | 63* | -7 | -5 | -1 | 26
CO/N=C(/CS(=O)(=O)c1ccc(C)cc1)c1ccc(OC)cc1 | 3 | -8 | -15 | 10 | -19 | 12
O=[N+]([O-])c1ccccc1Nc1cccc(F)c1 | -3 | -17 | x | x | x | x
NC(=O)c1nsc(C(=O)N(CC(=O)NC2CCCCC2)c2ccc(Cl)cc2)c1N | 0 | 3 | -3 | 17 | 14 | 12
CC(C)N1C(=O)S/C(=C/c2ccc(Sc3nc4ccccc4[nH]3)o2)C1=O | 13 | 32 | 71* | -11 | 56* | 54
CC(C)=C[C@H]1C[C@H](C)[C@H]2CC[C@H](C)c3c(O[C@@H]4O[C@@H](C)[C@@H](O)[C@@H](O)[C@@H]4O)c(O)c(C)c1c32 | 2 | -31 | x | x | x | x
COc1ccc(Cl)cc1C(=O)Nc1ccccc1N1CCN(C(=O)C(C)C)CC1 | 7 | 20 | -19 | 20* | -41 | 14
COC(=O)C1=C(C)N(Cc2ccc(C(F)(F)F)cc2)C(=NCc2ccc(C(F)(F)F)cc2)NC1c1ccccc1C(F)(F)F (centres undefined) | 3 | -31 | x | x | x | x
CC(=O)Nc1ccc(NC(=O)C2CCC(CNS(=O)(=O)c3cccc4nsnc34)CC2)cc1 (centres undefined) | 7 | 8 | 12 | -18 | -7 | 44
CC(C)(C)OC(=O)C[C@@H]1C/C=C\C[C@@H](CC(=O)N(CCO)Cc2ccccc2)C(=O)NC[C@H](c2ccccc2)OC1=O | 23 | 63* | -16 | x | 13 | 19
Cc1ccc(S(=O)(=O)N2CCN(c3ccnc4cc(Cl)ccc34)CC2)cc1 | 1 | 45 | 56* | 14 | 53* | 31
O=C(Nc1ccc(F)cc1F)c1cc(-c2ccco2)on1 | 9 | 16 | 35* | 1 | -21 | 4

Bioassay records (PubChem BioAssay)
